Test results reported in ChEMBL document CHEMBL1123468, “Synthesis and antiviral activity of (E)-5-(2-bromovinyl)uracil and (E)-5-(2-bromovinyl)uridine” (1986).
In brackets after ≈: the same amount, converted by molar mass. Several values for one entry are separate records, joined by “and”; a condition that tells them apart may be missing. Equal values may be shown once.

Experiments:
[1] = tested on: M21; test: The compound was tested for its antiviral activity against HSV-1 (KOS) virus in M-21 (GM137) cell line,; type: functional; conditions: Homo sapiens
In short: (§1)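 Virus-induced cytopathogenicity in cell culture, scored microscopically. The value is the minimum concentration that cuts viral cytopathogenicity by 50%. Normal cell morphology was also checked microscopically at up to 400 μg/mL.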

[2] = tested on: E6SM; test: The concentration required to reduce the cytopathogenicity of HSV-1 (KOS) in E6SM cell culture by 50% in presence of 10 ug/mL of dUrd; type: functional; conditions: Homo sapiens
In short: (§2)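 E6SM cells infected with HSV-1 (KOS), with Urd or dUrd added alone or together with 6-aminothymine (50 μg/mL). The value is the minimum concentration that reduces viral cytopathogenicity by 50%.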

[3] = The concentration required to reduce the cytopathogenicity of HSV-1 (KOS) in PRK cell culture by 50% in presence of specified concentrations of 6-aminothymine; type: functional, Oryctolagus cuniculus
In short: (§3)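 The cells were primary rabbit kidney (PRK) cultures infected with HSV-1 strain KOS, with 6-aminothymine co-present in the medium. The value is the minimum inhibitory concentration that reduces viral cytopathogenicity by 50%, using the previously described cytopathogenicity inhibition method.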

[4] = tested on: HeLa; test: The concentration required to reduce the cytopathogenicity of HSV-1 (KOS) in HeLa cell culture by 50% in presence of specified concentrations of 6-aminothymine; type: functional, Homo sapiens
[5] = tested on: E6SM; test: The concentration required to reduce the cytopathogenicity of HSV-1 (KOS) in E6SM cell culture by 50% in presence of specified concentrations of 6-aminothymine; type: functional; conditions: Homo sapiens
In short: (§4)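 E6SM cultures were infected with HSV-1 strain KOS. 6-Aminothymine or benzylacyclouridine was present in the medium together with the test compound. The value is the minimum concentration giving 50% reduction of viral cytopathogenicity, scored by the earlier-described cytopathogenicity inhibition procedure.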

[6] = tested on: E6SM; test: The concentration required to reduce the cytopathogenicity of HSV-1 (KOS) in E6SM cell culture by 50% in presence of 100 ug/mL of dUrd; type: functional; conditions: Homo sapiens; in short: as §2
[7] = tested on: E6SM; test: The concentration required to reduce the cytopathogenicity of HSV-1 (KOS) in E6SM cell culture by 50% in absence of dThd; type: functional; conditions: Homo sapiens
In short: (§5)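 E6SM cells infected with HSV-1 (KOS), with dThd added to the culture medium at the stated concentration. The value is the minimum concentration that reduces viral cytopathogenicity by 50%.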

[8] = tested on: E6SM; test: The concentration required to reduce the cytopathogenicity of HSV-1 (KOS) in E6SM cell culture by 50% in presence 0 ug/mL of 50 ug/mL of 6-aminothymine; type: functional; conditions: Homo sapiens
In short: (§6)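 E6SM cells infected with HSV-1 (KOS), with 6-aminothymine or benzylacyclouridine added to the medium at the stated concentration. The value is the minimum concentration that reduces viral cytopathogenicity by 50%.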

[9] = tested on: E6SM; test: The concentration required to reduce the cytopathogenicity of HSV-1 (KOS) in E6SM cell culture by 50% in presence of 3 ug/mL dThd; type: functional; conditions: Homo sapiens; in short: as §5
[10] = tested on: T-21 (LR); test: The compound was tested for its antiviral activity against HSV-1 (KOS) virus in T-21 (LR) cell line; type: functional; conditions: Homo sapiens; in short: as §1
[11] = tested on: Vero; test: The compound was tested for its antiviral activity against HSV-1 (KOS) virus in vero cell line; type: functional; conditions: Chlorocebus sabaeus; in short: as §1
[12] = tested on: E6SM; test: The concentration required to reduce the cytopathogenicity of HSV-1 (KOS) in E6SM cell culture by 50% in presence of 10 ug/mL dThd; type: functional; conditions: Homo sapiens; in short: as §5
[13] = tested on: E6SM; test: The concentration required to reduce the cytopathogenicity of HSV-1 (KOS) in E6SM cell culture by 50% in presence of specified concentrations of benzylacyclouridine; type: functional, Homo sapiens; in short: as §4
[14] = tested on: BSC-1; test: The compound was tested for its antiviral activity against HSV-1 (KOS) virus in BS-C-1A cell line; type: functional, Cercopithecidae; conditions: Chlorocebus aethiops; in short: as §1
[15] = tested on: E6SM; test: The concentration required to reduce the cytopathogenicity of HSV-1 (KOS) in E6SM cell culture by 50% in presence of 100 ug/ml concentrations of 6-aminothymine; type: functional; conditions: Homo sapiens; in short: as §6
[16] = tested on: HeLa; test: The concentration required to reduce the cytopathogenicity of HSV-1 (KOS) in HeLa cell culture by 50% in presence of 100 ug/mL concentrations of 6-aminothymine; type: functional; conditions: Homo sapiens
[17] = The concentration required to reduce the cytopathogenicity of HSV-1 (KOS) in PRK cell culture by 50% in presence of 4 ug/mL concentrations of 6-aminothymine; type: functional; conditions: Oryctolagus cuniculus; in short: as §3
[18] = The concentration required to reduce the cytopathogenicity of HSV-1 (KOS) in PRK cell culture 0 ug/mL specified concentrations of 6-aminothymine; type: functional; conditions: Oryctolagus cuniculus
[19] = tested on: E6SM; test: The concentration required to reduce the cytopathogenicity of HSV-1 (KOS) in E6SM cell culture by 50% in presence of 20 ug/mL concentrations of 6-aminothymine; type: functional; conditions: Homo sapiens; in short: as §6
[20] = tested on: E6SM; test: The concentration required to reduce the cytopathogenicity of HSV-1 (KOS) in E6SM cell culture by 50% in absence of 0 ug/mL dThd; type: functional; conditions: Homo sapiens; in short: as §5
[21] = tested on: E6SM; test: The concentration required to reduce the cytopathogenicity of HSV-1 (KOS) in E6SM cell culture by 50% in presence of 10 ug/mL concentrations of benzylacyclouridine; type: functional, Homo sapiens; in short: as §6
[22] = tested on: E6SM; test: The concentration required to reduce the cytopathogenicity of HSV-1 (KOS) in E6SM cell culture by 50% in presence of 0 ug/mL concentrations of 6-aminothymine; type: functional; conditions: Homo sapiens; in short: as §6
[23] = tested on: HeLa; test: The concentration required to reduce the cytopathogenicity of HSV-1 (KOS) in HeLa cell culture by 50% in presence of 4 ug/mL concentrations of 6-aminothymine; type: functional; conditions: Homo sapiens
[24] = The concentration required to reduce the cytopathogenicity of HSV-1 (KOS) in PRK cell culture by 50% in presence of 20 ug/mL concentrations of 6-aminothymine; type: functional; conditions: Oryctolagus cuniculus; in short: as §3
[25] = tested on: HeLa; test: The concentration required to reduce the cytopathogenicity of HSV-1 (KOS) in HeLa cell culture by 50% in presence of 20 ug/mL concentrations of 6-aminothymine; type: functional; conditions: Homo sapiens
[26] = The concentration required to reduce the cytopathogenicity of HSV-1 (KOS) in PRK cell culture by 50% in presence of 100 ug/mL concentrations of 6-aminothymine; type: functional; conditions: Oryctolagus cuniculus; in short: as §3
[27] = tested on: E6SM; test: The concentration required to reduce the cytopathogenicity of HSV-1 (KOS) in E6SM cell culture by 50% in presence of 4 ug/mL concentrations of 6-aminothymine; type: functional; conditions: Homo sapiens; in short: as §4
[28] = tested on: E6SM; test: The concentration required to reduce the cytopathogenicity of HSV-1 (KOS) in E6SM cell culture by 50% in presence of 0 ug/mL concentrations of benzylacyclouridine; type: functional; conditions: Homo sapiens; in short: as §6
[29] = tested on: M21; test: The compound was tested for its antiviral activity against HSV-1 (KOS) virus M-21 (GM137) cell line; type: functional; conditions: Homo sapiens; in short: as §1
[30] = tested on: HeLa; test: The concentration required to reduce the cytopathogenicity of HSV-1 (KOS) in HeLa cell culture by 50% in presence of 0 ug/mL concentrations of 6-aminothymine; type: functional; conditions: Homo sapiens

## O=c1[nH]c(=O)n([C@H]2C[C@H](O)[C@@H](CO)O2)cc1/C=C/Br [BRIVUDINE]
[1]
  MIC50: 0.02 mg/L (≈ 0.06 µM)
[2]
  MIC50: 0.02 mg/L
[3]
  MIC50: 0.01 mg/L
[3]; Oryctolagus cuniculus, read-out: MIC50
  MIC50: 0.01 mg/L
[4]
  MIC50: 0.01 mg/L and 0.02 mg/L
[4]; Homo sapiens, read-out: MIC50
  MIC50: 0.01 mg/L
[5]
  MIC50: 0.02 mg/L
[6]
  MIC50: 0.2 mg/L
[7]
  MIC50: 0.02 mg/L (≈ 0.06 µM)
[8]
  MIC50: 0.02 mg/L (≈ 0.06 µM)
[9]
  MIC50: 0.02 mg/L
[10]
  MIC50: 0.02 mg/L (≈ 0.06 µM)
[11]
  MIC50: 0.4 mg/L (≈ 1.2 µM)
[12]
  MIC50: 0.4 mg/L
[13]
  MIC50: 0.02 mg/L
[13]; Homo sapiens, read-out: MIC50
  MIC50: 0.04 mg/L
[14]
  MIC50: 0.2 mg/L (≈ 0.6 µM)

## Oc1ncc(/C=C/Br)c(O)n1
[15]
  MIC50: > 400 mg/L
[16]
  MIC50: > 200 mg/L
[2]
  MIC50: 0.7 mg/L
[17]
  MIC50: > 400 mg/L
[18]
  MIC50: > 400 mg/L
[19]
  MIC50: > 400 mg/L
[20]
  MIC50: 7 mg/L (≈ 32.3 µM)
[6]
  MIC50: 0.7 mg/L
[21]
  MIC50: 4 mg/L
[21]; Homo sapiens, read-out: MIC50
  MIC50: 4 mg/L
[22]
  MIC50: 7 mg/L
[23]
  MIC50: > 200 mg/L
[9]
  MIC50: 4 mg/L
[10]
  MIC50: 7 mg/L (≈ 32.3 µM)
[11]
  MIC50: > 400 mg/L
[12]
  MIC50: 70 mg/L
[24]
  MIC50: > 400 mg/L
[25]
  MIC50: > 200 mg/L
[26]
  MIC50: > 400 mg/L
[27]
  MIC50: > 400 mg/L
[28]
  MIC50: 4 mg/L
[29]
  MIC50: 1 mg/L (≈ 4.61 µM)
[30]
  MIC50: 2 mg/L
[14]
  MIC50: > 400 mg/L
